# UPR CHOP act: activators of apoptotic CHOP UPR arm, primary screen, cell-based, CHO-CHOP luciferase reporter, luminescence, uHTS; activation, % at 10 µM; hit rate 0.34% among 330,000; UPR activation; percent of tunicamycin response over DMSO baseline;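 active means at 10 µM dose, activation of 40% or more, normalized to positive control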;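 further: 100% = tunicamycin at 10 µg/mL and 0% = DMSO alone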
#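 Test system: CHO CHOP reporter cells. Input: 500 CHO-CHOP cells per well. Medium: F12 with 10% FBS. Technique: luciferase luminescence. Measure: percent activation relative to tunicamycin control. Dosing: 10 µM compound, 0.5% DMSO. Timing: 16-18 h cell attachment, then 6 h compound exposure, 37 °C.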
# FXN GAA850 act: FXN promoter activators, primary screen, cell-based, luciferase luminescence, HEK293 lucGAA850; HEK293 lucGAA850 FXN promoter luciferase reporter, 24 h; percent of 10 µM SAHA response; activation, % at 6 µM; hit rate 0.56% among 360,000;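 active means activation above the average of all compounds screened plus 3 SD, cutoff fixed separately per campaign, cut at about 7.5% in these data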;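 further: 0% = DMSO wells and 100% = 10 µM SAHA wells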
# XBP1 UPR activ: activators of adaptive XBP1 UPR arm, primary screen, cell-based, CHO-XBP1 luciferase reporter, luminescence, uHTS; IRE1-XBP1 UPR activation; percent of tunicamycin response, DMSO as zero; activation, % at 20 µM; hit rate 0.33% among 330,000; AID 463104, 2010;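 active means versus positive control, 20 µM dose yields 30% or more activation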;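 further: 100% = tunicamycin at 10 µg/mL and 0% = DMSO only wells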
#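 Material: CHO cell line with stable XBP1 luciferase reporter; buffer or medium: F12 medium containing 10% fetal bovine serum; compound: single point, 20 µM final compound, 1% DMSO; incubation: 6 h treatment, 37 °C; measured by: glow luminescence from Steady-Glo reagent; evaluation: activation, % of tunicamycin; control set: tunicamycin high, DMSO low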
# CHOP inh: inhibitors of CHOP promoter induction, primary screen, cell-based, unfolded protein response, luciferase reporter | hit rate 3.8% among 220,000 | inhibition, % at 10 µM | CHO-K1 CHOP-promoter luciferase, tunicamycin-induced, 15-18 h;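 active means compounds that reduced the stress-induced luciferase reporter signal by more than about 70% of percent inhibition, limit read from the data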;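 further: 0% = tunicamycin plus vehicle and 100% = wells without tunicamycin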
# Numbers without * were called inactive; . = no result shown. Only a selection was taken, and hits are over-represented in it overall.
SMILES,UPR CHOP act,FXN GAA850 act,XBP1 UPR activ,CHOP inh
O=C(c1cc(C(=O)NCCc2ccccc2)c(=O)n(CCc2ccccc2)c1)c1cc(Cl)ccc1O,7,3,6,82*
COC(=O)c1ccc2c(c1)NC(=O)C(N(CC(C)C)CC(C)C)S2 (configuration not stated),1,1,-1,58
Cc1ccc(C)c(NC(=O)Cc2coc3cc4c(cc23)CCC4)c1,0,0,-4,85*
Cc1nc([N+](=O)[O-])cn1CC(=O)c1ccc(Cl)cc1,4,1,-5,.
Cc1ccc(NCc2nnc(SCC(=O)Nc3ncc(C)s3)n2Cc2ccco2)c(C)c1,2,0,3,94*
CCc1nc2c(OCCc3cccc(OC)c3)cccn2c1N(C=O)Cc1ccc(OC)cc1,.,3,.,.
CC(C)CC(=O)NC(=S)NNC(=O)c1ccc([N+](=O)[O-])cc1,0,-1,-2,29
O=c1c2c(nc3cc(-c4ccc(Br)cc4)[nH]n13)CCCC2,4,8,0,73*
O=C1C2C3C=CC(CC3)C2C(=O)N1/N=C/c1ccccc1O (configuration not stated),8,1,0,-1
CCC(C)C(NC(=O)C1CCC(C)CC1)C(=O)Nc1cc(OC)ccc1OC (configuration not stated),0,-2,-2,82*
COc1ccc(N2C(=O)CC(Sc3ncn[nH]3)C2=O)c(OC)c1 (configuration not stated),11,-5,-1,91*
COc1cccc(-c2cc(N)nn2C(=O)Nc2ccc(Cl)cc2)c1,1,1,3,95*
O=C1N=C2N(CCN3CCCCC3)c3ccccc3N2/C1=C\c1ccc([N+](=O)[O-])s1,.,0,.,.
Cc1ccc(SCC(=O)NC(=O)NCc2ccccc2)c(C)c1,-1,-1,0,81*
N#C/C(C(N)=O)=c1/ccc2c(c1)N1C3=C(CCCC3)CC3CCCCC31N=2 (configuration not stated),1,.,4,82*
CCOc1ccc(/C=C2\SC(=S)N(C(C(=O)O)c3ccccc3)C2=O)cc1OC (configuration not stated),1,1,-1,20
O=C(COC(=O)CCS(=O)(=O)c1ccccc1)NNC(=O)c1ccc([N+](=O)[O-])cc1,.,0,.,.
CC(C)CNS(=O)(=O)c1ccc(CCC(=O)Nc2cc(Cl)ccc2Oc2ccccc2)cc1,4,2,-3,45
COC(=O)c1sc(NC(C)=O)c(C(=O)OC)c1C,-3,-5,-2,17
Cc1cc(N/N=C\c2ccccc2)nc(-c2ccccc2O)n1,3,3,0,58
CN(C)C(=O)N1CCc2ccc([N+](=O)[O-])cc21,.,0,.,.
CC(=O)NC(c1ccc(F)c(F)c1)c1nc(-c2cccc(C(=O)O)c2)cs1 (configuration not stated),.,3,.,.
CS(=O)c1ccccc1-c1nc(-c2cc(C(F)(F)F)cc(C(F)(F)F)c2)no1 (configuration not stated),2,1,1,82*
CCc1ccc2c(c1)C(c1ccc([N+](=O)[O-])cc1)=NNC(c1ccc(F)cc1)=N2,5,3,4,86*
Cc1sc(NC(=O)CN2CCOCC2)nc1-c1ccc2c(c1)CCN2S(=O)(=O)c1ccccc1,5,-3,-5,72*
SMILES,UPR CHOP act,FXN GAA850 act,XBP1 UPR activ,CHOP inh
O=[N+]([O-])c1ccc(S(=O)(=O)Nc2ccncc2)cc1,3,0,-3,.
CSc1ncc(CN2CCc3c([nH]c4ccccc34)C2c2cccc(O)c2)cn1 (configuration not stated),0,1,3,86*
Cc1noc(C)c1C(=O)Nc1nc(C23CC4CC(CC(C4)C2)C3)cs1,6,2,3,83*
Cc1ccc(S(=O)(=O)NC(=O)C2(C)CCN2C(=O)c2ccccc2)nc1 (configuration not stated),.,1,.,.
CCC(C(=O)NC(C)(C)C)N(Cc1ccc(OC)cc1)C(=O)c1snc(C(N)=O)c1N (configuration not stated),.,-3,.,.
COc1ccc(CN2C[C@@H](CO)O[C@@H](n3cnc4c(NCc5ccco5)ncnc43)C2)cc1,.,-3,.,.
O=C(Nc1ccc(C(=O)O)cc1)Nc1cccc([N+](=O)[O-])c1,0,-1,-3,21

# Source: PubChem BioAssay
